For orientation: CC50 means the concentration at which the toxic effect on the cells reaches its halfway point. Low values mean greater toxicity to the cells, high ones lower toxicity to the cells. Broadly, the EC50 is the concentration needed to bring the measured effect to its halfway point. The low end stands for greater potency, the high end for weaker potency.

This passage reports CC50, Selectivity index and EC50 results from ChEMBL document CHEMBL1127327, “Novel series of TSAO-T derivatives. Synthesis and anti-HIV-1 activity of 4-, 5-, and 6-substituted pyrimidine analogues” (J Med Chem, 1994).

Assay [1] relates to MT4. Description: Concentration required for 50% of cell death on MT-4 cell lines. The class given is functional, Homo sapiens. The procedure, abridged:
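Mock-infected MT-4 cells (5 × 10^5 cells/mL) in fresh culture medium, mixed in microtiter wells with dilutions of test compound. After 5 days, viable cells counted by trypan blue staining. CC50 taken as the compound concentration that reduces the number of mock-infected MT-4 cells by 50%.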

The subject of assay [2] is MT4. Kind of assay: Selectivity index (ratio CC50/EC50) in MT-4 cells is measured. It is filed as functional. In short, it runs like this:
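Ratio of CC50 to EC50, both from MT-4 cultures read after 5 days by trypan blue viable-cell counts. CC50 is the concentration reducing mock-infected MT-4 cell number by 50%. EC50 comes from HIV-infected MT-4 cells (100 CCID50 per mL, 5 × 10^5 cells/mL).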

In assay [3] the test system is CCRF-CEM. Description: Effective concentration against HIV-1 induced cytopathicity in CEM cells. The following applies: Homo sapiens. The class given is functional, cell-based. In short, it runs like this:
(§1)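 CEM cells at 5 × 10^5 cells/mL in fresh medium, infected with HIV-1 or HIV-2 at 100 CCID50 per mL of suspension, then mixed 1:1 with serial compound dilutions. Virus-induced syncytia were counted microscopically after 4 days. EC50 is the concentration reducing syncytium number by 50%.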
A general note: Damage to the host cells serves as the signal in cytopathic effect assays.

The test system of assay [4] is CCRF-CEM. Description: Effective concentration against HIV-2 induced cytopathicity in CEM cells. The class given is functional, cell-based. The following applies: Homo sapiens. The procedure, abridged:
as §1

Assay [5] deals with Human immunodeficiency virus. Kind of assay: Effective concentration against HIV-1 induced cytopathicity in MT-4 cells. The class given is functional, organism-based, MT4. The procedure, abridged: (§2)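 MT-4 cells at 5 × 10^5 cells/mL, infected with HIV-1 or HIV-2 at 100 CCID50 per mL, then mixed 1:1 with serial compound dilutions. After 5 days, viable cells in infected and mock-infected cultures were counted by trypan blue exclusion. EC50 is the concentration giving a 50% reduction in virus-induced loss of viable cells.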

Assay [6] deals with MT4. Kind of assay: Effective concentration against HIV-2 induced cytopathicity in MT-4 cells. It is filed as functional, cell-based. Conditions: Homo sapiens. In short, it runs like this: as §2
The mark [7] stands for this setting: Human immunodeficiency virus 1, MT4.

Several values for one entry are separate records, joined by “and”; a condition that tells them apart may be missing. Identical values can stand only once.

With `CCc1cn([C@@H]2O[C@H](CO[Si](C)(C)C(C)(C)C)[C@@]3(OS(=O)(=O)C=C3N)[C@H]2O[Si](C)(C)C(C)(C)C)c(=O)[nH]c1=O`, the CC50 in assay [1] worked out at 5.3 µM. For the same compound, the Selectivity index in assay [2] amounted to 88.

Turning to `CC(C)(C)[Si](C)(C)OC[C@H]1O[C@@H](n2ccc(=O)[nH]c2=O)[C@H](O[Si](C)(C)C(C)(C)C)C12OS(=O)(=O)C=C2N` (some centres undefined), the CC50 in assay [1] is 14 µM. The Selectivity index in assay [2] is on record as 74.

For `Cc1cn([C@@H]2O[C@H](CO[Si](C)(C)C(C)(C)C)C3(OS(=O)(=O)C=C3N)[C@H]2O[Si](C)(C)C(C)(C)C)c(=O)[nH]c1=O` (some centres undefined), the EC50 in assay [3] was 0.044 µM; in assay [4], greater than 7 µM. In assay [1], this compound returned a CC50 of 13 µM. For the same compound, the Selectivity index in assay [2] is 217.

As for `Cc1cn([C@@H]2O[C@H](CO[Si](C)(C)C(C)(C)C)[C@@]3(OS(=O)(=O)C=C3N)[C@H]2O[Si](C)(C)C(C)(C)C)c(=O)nc1N`, the values for the EC50 in assay [3] and in assay [4] were 0.05 µM and greater than 13.5 µM, respectively. Further, in assay [1], the CC50 was determined as 30 µM. The Selectivity index in assay [2] turned out to be 250.

With `CC(C)(C)[Si](C)(C)OC[C@H]1O[C@@H](n2ccc(N)nc2=O)[C@H](O[Si](C)(C)C(C)(C)C)[C@]12OS(=O)(=O)C=C2N`, the figures for the EC50 in assay [3] and in assay [4] were 1.39 µM and greater than 350 µM, respectively. The CC50 in assay [1] was greater than 350 µM. The Selectivity index in assay [2] was determined as 460.

`CC(C)(C)[Si](C)(C)OC[C@H]1O[C@@H](n2cc(Br)c(=O)[nH]c2=O)[C@H](O[Si](C)(C)C(C)(C)C)[C@]12OS(=O)(=O)C=C2N` showed a CC50 in assay [1] of 3.6 µM. The EC50 in assay [5] (mt4) is 0.32 µM and > 2.4 µM. The Selectivity index in assay [2] is given as 11.

As to `CNc1nc(=O)n([C@@H]2O[C@H](CO[Si](C)(C)C(C)(C)C)[C@@]3(OS(=O)(=O)C=C3N)[C@H]2O[Si](C)(C)C(C)(C)C)cc1C`, the EC50 in assay [3] was 0.11 µM; in assay [4], greater than 33 µM. Moreover, the CC50 in assay [1] amounted to 26 µM. Besides, the Selectivity index in assay [2] is 217.

As for `CC(C)(C)[Si](C)(C)OC[C@H]1O[C@@H]2[C@H](O[Si](C)(C)C(C)(C)C)[C@]13OS(=O)(=O)C=C3Nc1cc(=O)[nH]c(=O)n12`, in assay [1], it took 16 µM to reach half-maximal cytotoxicity (CC50). In addition, the EC50 in assay [5] (mt4) is 5.9 µM and > 12 µM. Moreover, in assay [2], the Selectivity index is listed as 2.7.

In the case of `CC(C)(C)[Si](C)(C)OC[C@H]1O[C@@H](n2cc(I)c(=O)[nH]c2=O)[C@H](O[Si](C)(C)C(C)(C)C)[C@]12OS(=O)(=O)C=C2N`, the results for the EC50 in assay [3] and in assay [4] were 0.03 µM and greater than 5.7 µM, respectively. Moreover, the CC50 in assay [1] turned out to be 12 µM. Also, the Selectivity index in assay [2] was determined as 133.

Take `CC(C)(C)[Si](C)(C)OC[C@H]1O[C@@H](n2cc(C(F)(F)F)c(=O)[nH]c2=O)[C@H](O[Si](C)(C)C(C)(C)C)[C@]12OS(=O)(=O)C=C2N`: the EC50 in assay [3] was 0.77 µM; in assay [5] (mt4), 0.82 µM and > 6.2 µM; in assay [4] it was greater than 6.2 µM. In assay [1], this compound gave a cytotoxic concentration (CC50) of 14 µM. Also, the Selectivity index in assay [2] turned out to be 17.

Turning to `Cc1cn([C@@H]2O[C@H](CO[Si](C)(C)C(C)(C)C)[C@@]3(OS(=O)(=O)C=C3N)[C@H]2O[Si](C)(C)C(C)(C)C)c(=O)nc1N(C)C`, the values for the EC50 in assay [6] and in assay [5] (setting [7]) were greater than 32 µM and 0.16 µM, respectively. This compound yielded a CC50 in assay [1] of 62 µM. In assay [2], the Selectivity index is reported as 388.

`CC(C)(C)[Si](C)(C)OC[C@H]1O[C@@H](n2c(C#N)cc(=O)[nH]c2=O)[C@H](O[Si](C)(C)C(C)(C)C)[C@]12OS(=O)(=O)C=C2N`: the EC50 was 2.1 µM in assay [3], 3.6 µM in assay [5] (setting [7]), 3.6 µM in assay [5] (mt4) and greater than 6.6 µM in assay [4]. For the same compound, the midpoint of cytotoxicity in assay [1], the CC50, lay at 11 µM. Moreover, the Selectivity index in assay [2] was 3.

For `COC(=N)c1cc(=O)[nH]c(=O)n1[C@@H]1O[C@H](CO[Si](C)(C)C(C)(C)C)[C@@]2(OS(=O)(=O)C=C2N)[C@H]1O[Si](C)(C)C(C)(C)C`, the EC50 in assay [3] was 1.1 µM; in assay [5] (mt4), 2.7 µM and > 6.3 µM; in assay [4] it was greater than 6.3 µM. In addition, in assay [1], half-maximal cytotoxicity (CC50) was put at 11 µM. For the same compound, the Selectivity index in assay [2] came out at 4.1.

For the compound `CC(C)(C)[Si](C)(C)OC[C@H]1O[C@@H](n2cc(F)c(=O)[nH]c2=O)[C@H](O[Si](C)(C)C(C)(C)C)[C@]12OS(=O)(=O)C=C2N`, the EC50 in assay [3] was 0.34 µM; in assay [5] (mt4) it was 0.5 µM and > 1.3 µM; in assay [4] it was greater than 6.7 µM. The half-maximal cytotoxic concentration (CC50) in assay [1] came out at 5 µM. Besides, the Selectivity index in assay [2] stood at 10.

Regarding `CNc1ccn([C@@H]2O[C@H](CO[Si](C)(C)C(C)(C)C)[C@@]3(OS(=O)(=O)C=C3N)[C@H]2O[Si](C)(C)C(C)(C)C)c(=O)n1`, the EC50 is 3.38 µM in assay [3]; 0.68 µM and > 6.8 µM in assay [5] (mt4); greater than 6.8 µM in assay [4]. This compound also showed a CC50 in assay [1] of 12 µM. The Selectivity index in assay [2] was 18.

Consider `CN(C)c1ccn([C@@H]2O[C@H](CO[Si](C)(C)C(C)(C)C)[C@@]3(OS(=O)(=O)C=C3N)[C@H]2O[Si](C)(C)C(C)(C)C)c(=O)n1`, for which the results for the EC50 in assay [3] and in assay [4] were 0.75 µM and greater than 166 µM, respectively. Also, the CC50 in assay [1] is greater than 166 µM. Besides, the Selectivity index in assay [2] was 252.
